Data on 23 molecules can be found in ChEMBL document CHEMBL1130156, “Evolution of the Dmt-Tic pharmacophore: N-terminal methylated derivatives with extraordinary delta opioid antagonist activity” (J Med Chem, 1997).

Assay [1] deals with Delta-type opioid receptor (Mus musculus) (UniProt P32300). The note with it: Vas deferens.
For assay [2], the system named is Delta-type opioid receptor. Briefly: GPI/MVD ratio is based on Ke (antilog of pA2 value of antagonistic activity of compound for delta opioid receptor) and IC50 values. Type of assay: functional.
In assay [3] the target is T1, Delta-type opioid receptor (Rattus norvegicus, UniProt P33533). The assay can be described thus: Binding affinity for Opioid receptor delta 1 by displacement of [3H]- DPDPE. Summed up:
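Rat brain (Sprague–Dawley, minus cerebellum) synaptosomal membranes, preincubated to strip endogenous opioids. Equilibrium displacement of [3H]DPDPE (δ) or [3H]DAGO (μ); nonspecific binding defined with 2 μM unlabeled ligand. Peptides spanned 3–4 log units.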
For orientation: Loss of bound radioactivity is the signal in a displacement assay; it reports binding, not function.

Assay [4] deals with Mu-type opioid receptor (Cavia porcellus) (UniProt P97266). Briefly: Antagonist activity against Opioid receptor mu 1 in guinea pig ileum assay; '-' indicates inactive. Type of assay: functional, tissue-based. Summed up: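 Electrically stimulated mouse vas deferens or guinea pig ileum strips in Krebs' solution; agonist concentration–response curves run without and with rising antagonist concentrations; pA2 by Schild (Arunlakshana–Schild) analysis.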

In assay [5] the target is T2, Mu-type opioid receptor (Cavia porcellus, UniProt P97266). Briefly: Inhibitory activity against Opioid receptor mu 1 in an in vitro guinea pig ileum assay. Type of assay: tissue-based.
Assay [6] has as its target Opioid receptors; mu & delta (Rattus norvegicus) (UniProt P33533+P33535). Briefly: Ratio of the affinity for delta and mu opioid receptors (Ki mu/Ki delta) shows delta opioid receptor selectivity. Type of assay: protein assay.
For assay [7], the target named is Mu-type opioid receptor (Rattus norvegicus, UniProt P33535). Briefly: Binding affinity for Opioid receptor mu 1 by displacement of [3H]- DAGO. Summed up: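 Rat brain (Sprague–Dawley, minus cerebellum) synaptosomal membranes, preincubated to strip endogenous opioids. Equilibrium displacement of [3H]DPDPE (δ) or [3H]DAGO (μ); nonspecific binding defined with 2 μM unlabeled ligand. Peptides spanned 3–4 log units. Duplicates, ≥3 membrane preparations; Ki by Cheng–Prusoff; mean ± SEM, n = independent preparations.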

Assay [8] concerns the target Delta-type opioid receptor (Mus musculus, UniProt P32300). Briefly: Antagonist activity against Opioid receptor delta 1 in mouse vas deferens assay.
Assay [9] deals with T2, Mu-type opioid receptor. The assay can be described thus: Inhibitory activity against Opioid receptor mu 1 in an in vitro guinea pig ileum assay; '-' indicates inactive. Type of assay: tissue-based.
For assay [10], the target named is Delta-type opioid receptor (Mus musculus) (UniProt P32300). The note with it: Vas deferens. This is another data set of the same source.
The target of assay [11] is T1, Delta-type opioid receptor. Briefly: Agonist activity for Opioid receptor delta 1. Type of assay: functional.
The target of assay [12] is T2, Mu-type opioid receptor. The assay can be described thus: Antagonist activity against Opioid receptor mu 1 iin a guinea pig ileum assay.
In assay [13] the target is Mu-type opioid receptor (Cavia porcellus) (UniProt P97266). The note with it: Ileum.

SMILES strings stand for the structures. Activity calls are given as the source filed them. No cut-off for these calls is given here. Where a SMILES comes first, the peptide text is derived from it. [ ]: non-standard residue; d: D form. ξ: configuration not given here. Dmt = Cc1cc(O)cc(C)c1C[C@H](N)C(=O)O; NMeY = CN[CH](Cc1ccc(O)cc1)C(=O)O; Tic = O=C(O)[CH]1Cc2ccccc2CN1; ξTic = O=C(O)C1Cc2ccccc2CN1

Sequence of Delta-type opioid receptor (Mus musculus) (P32300 whole entry): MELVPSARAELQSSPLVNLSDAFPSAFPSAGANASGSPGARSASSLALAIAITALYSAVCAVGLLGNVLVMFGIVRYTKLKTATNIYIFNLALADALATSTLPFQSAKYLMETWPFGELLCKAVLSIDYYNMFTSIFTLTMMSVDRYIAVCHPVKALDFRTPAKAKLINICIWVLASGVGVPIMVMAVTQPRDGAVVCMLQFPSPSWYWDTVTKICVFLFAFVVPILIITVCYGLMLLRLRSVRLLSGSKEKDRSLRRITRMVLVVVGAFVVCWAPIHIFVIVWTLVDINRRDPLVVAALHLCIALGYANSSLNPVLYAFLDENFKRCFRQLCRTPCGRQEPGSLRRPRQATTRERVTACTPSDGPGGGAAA
Sequence of Delta-type opioid receptor (Mus musculus, UniProt P32300) (P32300 whole entry): as above
Sequence of Mu-type opioid receptor (Cavia porcellus) (P97266 whole entry): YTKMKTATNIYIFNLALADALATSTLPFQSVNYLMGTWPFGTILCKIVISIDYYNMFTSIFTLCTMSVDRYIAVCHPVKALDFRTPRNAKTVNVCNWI
T2 sequence (P97266 whole entry): as above
Sequence of Opioid receptors; mu & delta (Rattus norvegicus) (P33533 whole entry, looked up): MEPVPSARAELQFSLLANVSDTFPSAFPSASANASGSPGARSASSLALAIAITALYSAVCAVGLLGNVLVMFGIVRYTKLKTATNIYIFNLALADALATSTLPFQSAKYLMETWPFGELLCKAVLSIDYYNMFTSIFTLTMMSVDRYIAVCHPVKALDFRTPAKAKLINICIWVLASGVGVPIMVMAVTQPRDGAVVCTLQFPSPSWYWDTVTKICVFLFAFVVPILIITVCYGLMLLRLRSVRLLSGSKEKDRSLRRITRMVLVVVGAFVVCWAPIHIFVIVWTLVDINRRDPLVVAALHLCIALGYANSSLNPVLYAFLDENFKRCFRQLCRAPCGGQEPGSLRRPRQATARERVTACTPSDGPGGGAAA
Sequence of Opioid receptors; mu & delta (Rattus norvegicus) (P33535 whole entry, looked up): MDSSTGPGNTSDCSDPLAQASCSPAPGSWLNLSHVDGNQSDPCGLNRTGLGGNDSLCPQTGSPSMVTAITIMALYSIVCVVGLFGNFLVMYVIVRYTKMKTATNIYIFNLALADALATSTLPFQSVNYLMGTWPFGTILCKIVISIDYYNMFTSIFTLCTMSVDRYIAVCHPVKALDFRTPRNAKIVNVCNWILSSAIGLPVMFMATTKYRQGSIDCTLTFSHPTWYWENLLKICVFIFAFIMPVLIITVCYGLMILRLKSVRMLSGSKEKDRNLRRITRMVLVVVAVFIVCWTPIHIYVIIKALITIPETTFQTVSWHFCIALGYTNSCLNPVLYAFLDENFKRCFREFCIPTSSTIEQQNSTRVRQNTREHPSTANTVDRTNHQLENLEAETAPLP
T1 sequence (P33533 whole entry): as the sequence (P33533 whole entry, looked up) above
Sequence of Mu-type opioid receptor (Rattus norvegicus, UniProt P33535) (P33535 whole entry): as the sequence (P33535 whole entry, looked up) above

As for `Cc1cc(O)cc(C)c1C[C@@H](N)C(=O)N1Cc2ccccc2C[C@H]1C(=O)N[C@@H](C)C(=O)O`, the pA2 – broadly, a measure of antagonist potency on a negative log scale – in [1] worked out at 6.9. The Ratio in [2] was above 88; in assay [6], 197. Moreover, the figures for the Ki in [3] and in assay [7] were 13 nM and 2560 nM, respectively. The pA2 entry in assay [4] is “inactive”. Moreover, the IC50 – broadly, the concentration needed to halve the response being measured – in assay [5] is above 10000 nM.
Consider `CN[C@@H](Cc1c(C)cc(O)cc1C)C(=O)N1Cc2ccccc2CC1C(N)=O` (some centres undefined), for which the Ratio in assay [2] was above 4550; in assay [6], 2490. The Ki (usually the equilibrium dissociation constant of an inhibitor or competing ligand from its target) in [3] is 0.383 nM; in assay [7], 955 nM. The Kb (as a rule, the equilibrium dissociation constant of an antagonist, usually derived from a functional assay) in [8] was 2.51 nM. The IC50 in [5] is above 10000 nM.
Regarding `Cc1cc(O)cc(C)c1CC(N)C(=O)N1Cc2ccccc2C[C@H]1C(=O)O` (single isomer, unassigned), the IC50 entry in assay [9] was “Not Active”. For the same molecule, the pA2 result in assay [4] and in assay [10] was “inactive” throughout. In assay [7], this molecule showed a Ki of 11000 nM.
For `Cc1cc(O)cc(C)c1C[C@H](C(=O)N1Cc2ccccc2CC1C(=O)O)N(C)C` (some centres undefined), the Ratio in [2] was above 4200; in [6], 2280. The Ki in assay [3] amounted to 5.74 nM; in assay [7], 13100 nM. The pA2 result in [4] was “inactive”. The same molecule had a Kb in assay [8] of 2.51 nM. In assay [5], this molecule registered an IC50 above 10000 nM.
`CC(C)[C@H](NC(=O)[C@H](CC(=O)O)NC(=O)[C@H](Cc1ccccc1)NC(=O)[C@@H](C)NC(=O)[C@@H](N)Cc1ccc(O)cc1)C(=O)N[C@H](C(=O)NCC(N)=O)C(C)C` [DELTORPHIN C] came in with an IC50 in assay [11] of 0.54 nM.
For `Cc1cc(O)cc(C)c1C[C@H](N)C(=O)N1Cc2ccccc2C[C@H]1C(=O)N[C@@H](C)C(=O)O`, the IC50 in assay [5] was above 10000 nM.
Turning to `CN[C@H](Cc1c(C)cc(O)cc1C)C(=O)N1Cc2ccccc2CC1C(N)=O` (some centres undefined), in [9], the half-maximal inhibitory concentration (IC50) entry is on record as “Not Active”. The values for the Ki in assay [3] and in assay [7] were 11.2 nM and 1330 nM, respectively. In addition, the pA2 result in [4] and in assay [10] was “inactive” each time. In addition, in assay [6], the Ratio was 119.
As for `Cc1cc(O)cc(C)c1C[C@H](N)C(=O)N1Cc2ccccc2C[C@H]1C(=O)NC(C)C(=O)O` (some centres undefined), the pA2 in [1] amounted to 8.4. The Ratio in [2] is above 2500; in assay [6], 20400. The pA2 result in [4] is “inactive”.
For `CN[C@@H](Cc1c(C)cc(O)cc1C)C(=O)N1Cc2ccccc2CC1C(=O)O` (some centres undefined), the results for the Ratio in assay [2] and in assay [6] were above 3570 and 1870, respectively. Also, the Ki in assay [3] was 0.203 nM; in [7], 379 nM. Moreover, in assay [4], the pA2 result is “inactive”. In addition, the Kb in assay [8] is 3.16 nM. This molecule displayed an IC50 in [5] above 10000 nM.
Regarding `Cc1cc(O)cc(C)c1C[C@H](N)C(=O)N1Cc2ccccc2CC1C(N)=O` (some centres undefined) (H-[Dmt]-[ξTic]-NH2), the Ki in assay [3] amounted to 1.22 nM.
For `Cc1cc(O)cc(C)c1CC(C)C(=O)N1Cc2ccccc2CC1C(=O)O` (centres undefined), the Ki in [3] is 1300 nM; in [7], 71400 nM. In addition, in [6], the Ratio is 55.
Regarding `Cc1cc(O)cc(C)c1C[C@H](N)C(=O)N1Cc2ccccc2C[C@H]1C(=O)O`, the pA2 in assay [1] turned out to be 8.2. Also, in assay [4], the pA2 entry is “inactive”. The same molecule displayed an IC50 in assay [5] above 10000 nM.
As for `Cc1cc(O)cc(C)c1C[C@@H](C(=O)N1Cc2ccccc2CC1C(N)=O)N(C)C` (some centres undefined), the IC50 result in [9] is on record as “Not Active”. Also, the Kb in assay [12] was 501 nM; in assay [8], 0.126 nM. Also, the Ratio in [2] was 4500; in assay [6] it was 1660. Also, the Ki in assay [3] turned out to be 0.309 nM; in [7], 511 nM.
Regarding `CN[C@H](Cc1c(C)cc(O)cc1C)C(=O)N1Cc2ccccc2C[C@H]1C(=O)N[C@@H](C)C(=O)O`, the values for the Ki in assay [3] and in assay [7] were 106 nM and 19200 nM, respectively. The Ratio in [6] amounted to 181.
In the same order, the values of `CNC(Cc1ccc(O)cc1)C(=O)N1Cc2ccccc2CC1C(=O)O` (centres undefined) (H-[NMeY]-[Tic]-OH; configuration not given here) are 74.7 nM, 12400 nM and 166.
Turning to `Cc1cc(O)cc(C)c1C[C@@H](C(=O)N1Cc2ccccc2CC1C(=O)O)N(C)C` (some centres undefined), the IC50 result in assay [9] is on record as “Not Active”. Further, the Kb in assay [12] was 1580 nM; in assay [8], 0.398 nM. In addition, the results for the Ratio in assay [2] and in [6] were 5640 and 20600, respectively. Further, the Ki in assay [3] worked out at 0.118 nM; in assay [7], 2440 nM.
With `Cc1cc(O)cc(C)c1C[C@@H](C(=O)N1Cc2ccccc2C[C@H]1C(=O)N[C@@H](C)C(=O)O)N(C)C`, the IC50 entry in assay [9] is “Not Active”. In addition, the Kb was 1580 nM in assay [12] and 0.251 nM in assay [8]. For the same molecule, the Ratio in [2] was found to be 7180; in assay [6], 20000. For the same molecule, the Ki in assay [3] was found to be 0.0755 nM; in [7] it was 1520 nM.
In the case of `CN(C)[C@@H](Cc1ccc(O)cc1)C(=O)N1Cc2ccccc2CC1C(=O)O` (some centres undefined), the results for the inhibition constant (Ki) in assay [3] and in assay [7] were 43.5 nM and 11500 nM, respectively. The Ratio in assay [6] worked out at 265.
As to `CN[C@@H](Cc1c(C)cc(O)cc1C)C(=O)N1Cc2ccccc2C[C@H]1C(=O)N[C@@H](C)C(=O)O`, the Ratio is above 7100 in [2] and 43000 in [6]. Also, the inhibition constant Ki in assay [3] was determined as 0.136 nM; in [7], 5850 nM. Also, the pA2 result in assay [4] is “inactive”. Moreover, in assay [8], the Kb was 1.58 nM. Besides, the IC50 in [5] is above 10000 nM.
For the molecule `CN[C@H](Cc1c(C)cc(O)cc1C)C(=O)N1Cc2ccccc2CC1C(=O)O` (some centres undefined), the results for the Ratio in [2] and in assay [6] were above 71 and 628, respectively. Besides, the Ki in [3] was 3.19 nM; in [7] it was 2000 nM. For the same molecule, in assay [4], the pA2 entry is “inactive”. This molecule also showed a Kb in assay [8] of 158 nM. In [5], this molecule yielded a half-inhibitory concentration (IC50) above 10000 nM.
On to `Cc1cc(O)cc(C)c1C[C@H](C(=O)N1Cc2ccccc2C[C@H]1C(=O)N[C@@H](C)C(=O)O)N(C)C`, for which the Ki was found to be 108 nM in assay [3] and 19000 nM in [7]. The Ratio in [6] is 176.
As for `Oc1ccc2c3c1O[C@H]1c4[nH]c5ccccc5c4C[C@@]4(O)[C@@H](C2)N(CC2CC2)CC[C@]314` [NALTRINDOLE], the figures for the pA2 in assay [1] and in assay [13] were 9.2 and 7.3, respectively. For the same molecule, the IC50 entry in assay [9] is recorded as “Not Active”. Also, the Ratio in assay [2] amounted to 76.
Regarding `N[C@@H](Cc1ccc(O)cc1)C(=O)N1Cc2ccccc2C[C@H]1C(=O)O` (H-Tyr-[Tic]-OH), the Ki worked out at 192 nM in assay [3] and 28400 nM in assay [7]. The Ratio in [6] worked out at 148.
